Measurements taken from ChEMBL document CHEMBL4725360, “Optimization of Acetazolamide-Based Scaffold as Potent Inhibitors of Vancomycin-Resistant Enterococcus” (J Med Chem, 2020).
In brackets after ≈: the same amount, converted by molar mass. Activity calls are given as the source filed them. No cut-off for these calls is given here.

Assays:
Enterococcus faecium [1] = assay: Inhibition of carbonic anhydrase in Enterococcus faecium ATCC 700221 assessed as antibacterial activity incubated for 18 to 20 hrs in presence of ambient air by CLSI protocol based broth microdilution assay; conditions: time hrs 18-20
How it was run: (§1)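 CLSI broth microdilution: inoculum about 5 × 10⁵ CFU/mL in trypticase soy broth with serial dilutions of agents. Paired plates incubated at 37 °C for 18–20 h, one set in ambient air ("normal"), the other under 5% CO₂. MIC is the lowest concentration completely inhibiting visible growth.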

Enterococcus faecium [2] = assay: Antibacterial activity against Enterococcus faecium NR-28978 incubated for 18 to 20 hrs under aerobic condition by CLSI protocol based broth microdilution assay; type: functional; conditions: time hrs 18-20
How it was run: (§2)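 Broth microdilution per CLSI. Strains grown aerobically overnight on trypticase soy agar at 37 °C. Inoculum set to 0.5 McFarland, diluted in trypticase soy broth to about 5 × 10⁵ CFU/mL. Agents serially diluted, plates incubated aerobically at 37 °C for 18–20 h. MIC is the lowest concentration with no visible growth. Compound stocks 10 mg/mL in DMSO.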

Enterococcus faecalis [3] = assay: Antibacterial activity against Enterococcus faecalis NR-31970 incubated for 18 to 20 hrs under aerobic condition by CLSI protocol based broth microdilution assay; type: functional, organism-based; conditions: time hrs 18-20; how it was run: as §2
Enterococcus faecium [4] = assay: Antibacterial activity against Enterococcus faecium NR-31916 incubated for 18 to 20 hrs under aerobic condition by CLSI protocol based broth microdilution assay; type: functional; conditions: time hrs 18-20; how it was run: as §2
Enterococcus faecium [5] = assay: Antibacterial activity against Enterococcus faecium NR-31903 incubated for 18 to 20 hrs under aerobic condition by CLSI protocol based broth microdilution assay; type: functional; conditions: time hrs 18-20; how it was run: as §2
Enterococcus faecium [6] = assay: Inhibition of carbonic anhydrase in Enterococcus faecium ATCC 700221 assessed as antibacterial activity incubated for 18 to 20 hrs in presence of 5% CO2 by CLSI protocol based broth microdilution assay; conditions: time hrs 18-20; how it was run: as §1
Enterococcus faecalis [7] = assay: Antibacterial activity against Enterococcus faecalis NR-31975 incubated for 18 to 20 hrs under aerobic condition by CLSI protocol based broth microdilution assay; type: functional, organism-based; conditions: time hrs 18-20; how it was run: as §2
Enterococcus faecium [8] = assay: Antibacterial activity against Enterococcus faecium NR-31914 incubated for 18 to 20 hrs under aerobic condition by CLSI protocol based broth microdilution assay; type: functional; conditions: time hrs 18-20; how it was run: as §2
Enterococcus faecium [9] = assay: Antibacterial activity against Enterococcus faecium NR-31971 incubated for 18 to 20 hrs under aerobic condition by CLSI protocol based broth microdilution assay; type: functional; conditions: time hrs 18-20; how it was run: as §2
[10] = Cytotoxicity against human Caco2 cells incubated for 2 hrs by MTS assay; type: cell-based; conditions: Caco-2 cells
How it was run: (§3)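 Caco-2 cells maintained in DMEM with 10% FBS, non-essential amino acids and penicillin-streptomycin at 37 °C, 5% CO₂. Compound exposure for 2 h in serum-free medium at several concentrations; DMSO-matched controls. Viability expressed relative to DMSO controls (mean ± SD), and CC₅₀ derived.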

Caco-2 = assay: Cytotoxicity against human Caco2 cells at 128 ug/ml incubated for 2 hrs by MTS assay; type: cell-based; conditions: caco-2, 2 h, dose 128 µg/ml; how it was run: as §3
Enterococcus faecium [11] = assay: Antibacterial activity against Enterococcus faecium NR-32052 incubated for 18 to 20 hrs under aerobic condition by CLSI protocol based broth microdilution assay; type: functional; conditions: time hrs 18-20; how it was run: as §2
Enterococcus faecium [12] = assay: Antibacterial activity against Enterococcus faecium HM968 incubated for 18 to 20 hrs under aerobic condition by CLSI protocol based broth microdilution assay; type: functional; conditions: time hrs 18-20; how it was run: as §2
Enterococcus faecium [13] = assay: Antibacterial activity against Enterococcus faecium HM965 incubated for 18 to 20 hrs under aerobic condition by CLSI protocol based broth microdilution assay; type: functional; conditions: time hrs 18-20; how it was run: as §2
Enterococcus faecium [14] = assay: Antibacterial activity against Enterococcus faecium NR-32065 incubated for 18 to 20 hrs under aerobic condition by CLSI protocol based broth microdilution assay; type: functional; conditions: time hrs 18-20; how it was run: as §2
Enterococcus faecalis [15] = assay: Antibacterial activity against Enterococcus faecalis HM-335 incubated for 18 to 20 hrs under aerobic condition by CLSI protocol based broth microdilution assay; type: functional; conditions: time hrs 18-20; how it was run: as §2
Enterococcus faecalis [16] = assay: Antibacterial activity against Enterococcus faecalis HM-334 incubated for 18 to 20 hrs under aerobic condition by CLSI protocol based broth microdilution assay; type: functional; conditions: time hrs 18-20; how it was run: as §2
Enterococcus faecium [17] = assay: Antibacterial activity against Enterococcus faecium NR-31972 incubated for 18 to 20 hrs under aerobic condition by CLSI protocol based broth microdilution assay; type: functional; conditions: time hrs 18-20; how it was run: as §2
Enterococcus faecium [18] = assay: Bacteriostatic activity against Enterococcus faecium ATCC 700221 assessed as reduction in bacterial burden at 5 times MIC preincubated for 24 hrs followed by replating on soya agar plates and measured after 16 hrs by time-kill assay; type: functional, organism-based
How it was run: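 E. faecium ATCC 700221 overnight culture diluted in trypticase soy broth to 3.5 × 10⁶ CFU/mL. […] Samples taken at 2, 4, 6, 8, 12 and 24 h, diluted in PBS and plated on trypticase soy agar. Colonies counted after 16 h at 37 °C. Detection limit 100 CFU/mL. Two-way ANOVA with Dunnett's test.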

[19] = Half life in human liver microsomes after 60 mins; type: ADME, Microsome; conditions: 1 h
[20] = Apparent permeability across basolateral to apical side in human Caco2 cells; type: ADME, cell-based; conditions: caco-2
How it was run: (§4)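 Bi-directional Caco-2 monolayer permeability, run at Eurofins: donor at pH 6.5, receiver at pH 7.4, both A→B and B→A. Papp derived from receiver concentration at the end point, incubation time, monolayer area and mid-point donor concentration. Concentrations taken as peak areas.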

[21] = Metabolic stability in human liver microsomes assessed as compound remaining measured after 60 mins; type: ADME, Microsome; conditions: 1 h
How it was run: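 Human liver microsomes at 0.1 mg/mL, 37 °C. Percent parent remaining at 60 min, mean of 2 replicates.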

[22] = Apparent permeability across apical to basolateral side in human Caco2 cells; type: ADME, cell-based; conditions: caco-2; how it was run: as §4
[23] = Aqueous solubility of compound in pH 7.4 PBS measured at 24 hrs by HPLC analysis; type: physicochemical; conditions: buffer, pH 7.4, 24 h
How it was run: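 HPLC principal-peak area of the buffer sample compared with a 200 μM calibration standard in methanol/water 60/40.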

SMILES: NS(=O)(=O)c1nnc(NC(=O)CC2CCCC2)s1
- inhibition (Enterococcus faecium [1]): Active
- MIC (Enterococcus faecium [2]): 0.125 µg/mL (≈ 0.43 µM)
- Activity (Enterococcus faecalis [3]): Active
- MIC (Enterococcus faecium [4]): 0.015 µg/mL (≈ 0.0517 µM)
- MIC (Enterococcus faecium [5]): 0.125 µg/mL (≈ 0.43 µM)
- inhibition (Enterococcus faecium [6]): inactive
- Activity (Enterococcus faecalis [7]): Active
- MIC (Enterococcus faecium [8]): 0.125 µg/mL (≈ 0.43 µM)
- MIC (Enterococcus faecium [9]): 0.06 µg/mL (≈ 0.207 µM)
- CC50 at 2 h [10]: > 128 µg/mL
- Activity (Caco-2): Non-Toxic
- MIC (Enterococcus faecium [11]): 0.06 µg/mL (≈ 0.207 µM)
- MIC (Enterococcus faecium [12]): 0.06 µg/mL (≈ 0.207 µM)
- MIC (Enterococcus faecium [13]): 0.06 µg/mL (≈ 0.207 µM)
- MIC (Enterococcus faecium [14]): 0.015 µg/mL (≈ 0.0517 µM)
- MIC (Enterococcus faecalis [15]): 0.03 µg/mL (≈ 0.103 µM)
- MIC (Enterococcus faecalis [16]): 0.03 µg/mL (≈ 0.103 µM)
- MIC (Enterococcus faecium [17]): 0.03 µg/mL (≈ 0.103 µM)

SMILES: NS(=O)(=O)c1nnc(NC(=O)CN2CCOCC2)s1
- inhibition (Enterococcus faecium [1]): Active
- MIC (Enterococcus faecium [2]): 2 µg/mL (≈ 6.51 µM)
- MIC (Enterococcus faecium [4]): 1 µg/mL (≈ 3.25 µM)
- MIC (Enterococcus faecium [5]): 2 µg/mL (≈ 6.51 µM)
- inhibition (Enterococcus faecium [6]): inactive
- Activity (Enterococcus faecium [18]): Active
- t1/2 [19]: 4.95 h
- MIC (Enterococcus faecium [8]): 2 µg/mL (≈ 6.51 µM)
- Papp [20]: < 0.17 10^-6 cm/s
- Stabilty [21]: 86%
- MIC (Enterococcus faecium [9]): 2 µg/mL (≈ 6.51 µM)
- CC50 at 2 h [10]: > 128 µg/mL
- Papp [22]: < 0.17 10^-6 cm/s
- Activity (Caco-2): Non-Toxic
- MIC (Enterococcus faecium [11]): 1 µg/mL (≈ 3.25 µM)
- MIC (Enterococcus faecium [12]): 1 µg/mL (≈ 3.25 µM)
- MIC (Enterococcus faecium [13]): 1 µg/mL (≈ 3.25 µM)
- MIC (Enterococcus faecium [14]): 2 µg/mL (≈ 6.51 µM)
- solubility [23]: 126.6 µM (≈ 38.9 µg/mL)
- MIC (Enterococcus faecalis [15]): 0.5 µg/mL (≈ 1.63 µM)
- MIC (Enterococcus faecalis [16]): 4 µg/mL (≈ 13 µM)
- MIC (Enterococcus faecium [17]): 4 µg/mL (≈ 13 µM)

SMILES: CC(C)(C)C(=O)Nc1nnc(S(N)(=O)=O)s1
- MIC (Enterococcus faecium [2]): 0.25 µg/mL (≈ 0.946 µM)
- Activity (Enterococcus faecalis [3]): Active
- MIC (Enterococcus faecium [4]): 0.5 µg/mL (≈ 1.89 µM)
- MIC (Enterococcus faecium [5]): 0.5 µg/mL (≈ 1.89 µM)
- Activity (Enterococcus faecalis [7]): Active
- MIC (Enterococcus faecium [8]): 0.5 µg/mL (≈ 1.89 µM)
- MIC (Enterococcus faecium [9]): 0.5 µg/mL (≈ 1.89 µM)
- CC50 at 2 h [10]: > 128 µg/mL
- Activity (Caco-2): Non-Toxic
- MIC (Enterococcus faecium [11]): 0.5 µg/mL (≈ 1.89 µM)
- MIC (Enterococcus faecium [12]): 0.5 µg/mL (≈ 1.89 µM)
- MIC (Enterococcus faecium [13]): 0.25 µg/mL (≈ 0.946 µM)
- MIC (Enterococcus faecium [14]): 0.25 µg/mL (≈ 0.946 µM)
- MIC (Enterococcus faecalis [15]): 0.5 µg/mL (≈ 1.89 µM)
- MIC (Enterococcus faecalis [16]): 0.5 µg/mL (≈ 1.89 µM)
- MIC (Enterococcus faecium [17]): 1 µg/mL (≈ 3.78 µM)
